SKN-1 inh – suppressors of acrylamide-induced Pgst-4::GFP reporter in worms, primary screen, SKN-1 inhibitor project, whole organism, uHTS, GFP/RFP fluorescence ratio, strain VP596; C. elegans VP596 Pgst-4::GFP/RFP ratio, 24 h; inhibition, % at 21.8 µM; hit rate 0.49% among 360,000; AID 624304, 2012;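 active means interference check ratio from 0.5 to 1.5 plus GFP to RFP signal ratio inhibition reaching or exceeding a fixed threshold, cut at about 30% in these data, passing the limit was not always enough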
T cell HTS – modulators of CD8 T cell-vesicle binding, primary screen, mouse 2C CD8+ T cells, flow cytometry | hit rate 0.068% among 330,000 | AID 2052, 2009 | 2C CD8+ T cell-vesicle binding; stronger effect = lower value | response (vesicle binding), % at 7 µM;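 active means response, share of CD8 T cells binding vesicles, and their 90th percentile fluorescence all below set limits, cut at about 80% in these data, passing the limit was not always enough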;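 further: values below 100% mean blocked vesicle binding to the CD8+ T cells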
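Read-out – percent CD8+ FL2 mean versus row control · System – murine 2C transgenic CD8+ T lymphocytes · Times – 1.5 h cell–vesicle binding at 37 °C, then 20 min icy labelling · Control set – naked vesicles low, QL9 vesicles with vehicle high · Detection – cytometric PE anti-B7-1 and Alexa647 anti-CD8 signals after 1% paraformaldehyde fixation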
Rce1 inh – yeast Rce1p protease inhibitors, primary screen, biochemical, fluorescence, cell-free homogeneous. CAAX prenyl protease 2 (Saccharomyces cerevisiae (strain ATCC 204508 / S288c)), Q03530. yeast membranes, quenched prenylated peptide cleavage fluorescence. calls only. hit rate 0.27% among 290,000;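 active means fall in fluorescence gain of 50% or more versus controls, with final raw signal at or below 3038400; inconclusive means same 50% fall but final raw signal above 3038400; inactive means fall in fluorescence gain under 50%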;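 further: plate controls were neutral control wells for no effect and wells lacking membranes for full effect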
GRK2 inh – compounds blocking aptamer binding on GRK2 – biochemical, human GRK2, bead flow cytometry, HTS, primary screen | Beta-adrenergic receptor kinase 1 (Homo sapiens), P25098 | FAM-aptamer displacement from GRK2 | inhibition of aptamer binding, % at 10 µM | hit rate 0.59% among 330,000 | AID 488847, 2010;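 active means inhibition of aptamer binding above 40%, roughly 3 SD of noise, on plates passing a quality check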;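 further: median bead fluorescence of bound FAM aptamer so fluorescent compounds give negative values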
Myeloid diff MLP – induction of myeloid progenitor differentiation, primary screen, cell-based, flow cytometry, MLPCN library; ER-HoxA9 myeloid progenitors, lysozyme-GFP differentiation; calls only at 10 µM; hit rate 1% among 360,000; AID 624256, 2012;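 active means normalized GFP-positive differentiation at or above the plate's own cutoff, the solvent-only control mean plus 3 SD; inconclusive means no clear call, values can overlap the other calls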;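 further: cells exposed to compound for four days before flow analysis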
Rin1 Abl inh – inhibitors of Rin1-Abl protein binding, primary screen, biochemical, TR-FRET; inhibition, % at 7.35 µM; hit rate 0.4% among 360,000; AID 588664, 2011; in the data active means inhibition above about 5%, passing the limit was not always enough
* = called active by the depositor; i = inactive; ? = inconclusive; / = no result given; + = active, no number. Shown are actives, neighbours in structure and some others; about 2.6% of the full set was active somewhere.

SMILES | SKN-1 inh | T cell HTS | Rce1 inh | GRK2 inh | Myeloid diff MLP | Rin1 Abl inh
O=[N+]([O-])c1ccc(C(c2ccc([N+](=O)[O-])cc2)c2ccc([N+](=O)[O-])cc2)cc1 | 5.4 | / | / | / | + | 3.5
O=C1c2ccccc2-c2cc3ccccc3cc21 | 29.9 | / | / | / | i | -2.6
C=CCN1C(=O)C2(C(C(=O)OCC)=C(N)Oc3ccccc32)C2=C1CCCC2=O (stereo not given) | 36.9* | 303.8 | i | 0.0 | i | -1.7
O=c1cc(C(F)(F)F)c2cc3c4c(c2o1)CCCN4CCC3 | -18.6 | 330.1 | i | 3.0 | + | -13.6
CC1CC2(C)C(CCC3C2CCC2(C)C(OP(=O)(N4CC4)N4CC4)CCC32)CC1=O (stereo not given) | 16.9 | / | / | / | i | 2.6
CCCCCc1nc2c(c(=O)c3ccccc3n2C)c(=O)n1C1CCCCCC1 | 17.0 | 215.1 | i | 1.0 | + | 0.3
Cc1ccc(N=Cc2c(O)n(-c3ccc(C)cc3)c(=O)[nH]c2=O)cc1 | 25.1 | 156.4 | i | 0.0 | i | -1.1
CCCCn1c(O)c(C(=O)/C=C/c2c[nH]c3ccccc23)c(=O)[nH]c1=O | 50.9 | i | i | 0.0 | + | 0.6
Cc1[nH]c2ccccc2c1CCCNC1CCCCC1 | -2.9 | 276.5 | i | 0.0 | + | 2.3
Cc1c(C)c2ccc(OCC(=O)N3CCC(C(=O)O)(c4ccccc4)CC3)cc2oc1=O | 1.9 | 200.0 | / | 2.0 | i | -2.8
O=c1[nH]c2ccccc2n1C1CCN(C(c2ccccc2OC(F)(F)F)c2nnnn2-c2ccc3c(c2)OCCO3)CC1 (stereo not given) | -5.4 | / | / | / | i | 6.6
CCOCCCNC(=O)Cn1nc(-c2ccc(OC)c(OC)c2)ccc1=O | 3.3 | / | / | / | i | -5.8
Cc1cc2c(C(F)(F)F)cc(=O)oc2c2c1NCCC2 | -6.4 | 140.7 | / | 1.0 | i | 2.1
c1ccc(-c2cc(-c3ccccc3)[n+](-c3ccccc3)c(-c3ccccc3)c2)cc1 | 3.2 | 203.2 | i | 8.0 | i | -1.0
COc1ccc(-c2nc(CSCC(=O)N3CCC4(CC3)OCCO4)c(C)o2)cc1OC | 1.2 | 236.5 | i | 0.0 | i | 1.5
Cc1cccc(N2C(=O)NC(=O)/C(=C\c3ccc4c(c3)CCCN4Cc3ccccc3)C2=O)c1 | 39.6* | 318.4 | i | 0.0 | i | 0.5
C=C(C)[C@@]12OC3(c4ccccc4)O[C@@H]1C1[C@@H]4O[C@]4(CO)[C@@H](O)[C@]4(O)C(=O)C(C)=C[C@H]4[C@@]1(O3)[C@H](C)[C@H]2OC(=O)/C=C/C=C/c1ccccc1 (stereo not given in full) | 70.2* | 651.5 | i | 0.0 | ? | 2.4
Cc1cccc(N2C(=O)NC(=O)/C(=C/c3cc4c(cc3[N+](=O)[O-])OCO4)C2=O)c1 | -17.8 | 361.7 | i | 1.0 | / | -3.0
CC(C)c1ccc(N2C(=O)NC(=O)/C(=C/C=C/c3ccco3)C2=O)cc1 | 17.1 | 193.7 | i | 8.0 | + | -2.7
C[n+]1c(-c2ccccc2)c2cc(N)ccc2c2ccc(N)cc21 | 88.6 | 166.6 | i | 36.0 | + | -7.4
O=C1NCN(c2ccccc2)C12CCN(C(c1cc3ccccc3o1)c1nnnn1-c1ccc3c(c1)OCCO3)CC2 (stereo not given) | 4.7 | / | / | / | i | 1.3
C/C=C/CC#N | -25.1 | i | / | 0.0 | i | -1.0
CNC(=O)Oc1cccc(-c2cn3cc(OC(=O)NC)ccc3n2)c1 | 49.6* | 563.3 | / | 0.0 | i | 2.4
Cc1ccc(-n2c(O)c(C=Nc3ccc(S(=O)(=O)N(C)C)cc3)c(=O)[nH]c2=O)cc1 | 33.8* | 442.6 | i | 3.0 | i | 0.6
Cc1[nH]c2ccccc2c1CCN | -14.2 | 153.8 | i | 0.0 | i | -0.6
SMILES | SKN-1 inh | T cell HTS | Rce1 inh | GRK2 inh | Myeloid diff MLP | Rin1 Abl inh
Cc1oc(-c2cccs2)nc1CSCC(=O)N1CCC2(CC1)OCCO2 | -0.3 | 541.6 | + | 5.0 | i | -1.9
CN(C)C(=S)SSC(=S)N(C)C | -14.3 | 232.9 | i | 4.0 | + | 0.7
Cc1ccc(OC(F)F)c(N2C(=O)C3C4CCC(O4)C3C2=O)c1 (stereo not given) | -3.2 | 362.3 | / | 2.0 | i | 0.3
CN1C(=O)c2ccccc2NC(=O)[C@]12O[C@@H]2c1ccccc1 | 13.6 | 329.8 | + | 2.0 | i | -1.9
O=C(COc1ccc2ccc(=O)oc2c1)N1CCC(C(=O)O)(c2ccccc2)CC1 | -2.6 | 124.3 | + | 0.0 | i | -1.7
O=C1C=C(N2CC2)c2ccccc2C1=O | 36.8* | / | / | / | i | -6.0
CN1C(=O)C(=Cc2ccc(N3CCOCC3)o2)C(=O)N(C)C1=O | 22.1 | 282.1 | i | 0.0 | i | -17.5
N#CC1c2ccccc2-n2nncc2CN1S(=O)(=O)c1ccc(Cl)cc1 (stereo not given) | -11.0 | / | / | / | i | 7.6
COc1ccc2c3c([nH]c2c1)C(C)NCC3 (stereo not given) | 14.4 | 367.5 | i | 0.0 | + | -1.6
Cc1ccc(S(=O)(=O)N2Cc3cnnn3-c3ccccc3C2C#N)cc1 (stereo not given) | 4.7 | / | / | / | + | 4.6
COc1cc(/C=C/c2nc3ccccc3c(=O)n2-c2cccc(O)c2)ccc1O | 7.4 | 144.2 | i | 1.0 | + | 0.2
Cc1ccnc(-n2c(-c3ccco3)nc3ccccc3c2=O)c1 | -7.8 | 833.6 | + | 0.0 | i | -2.3
O=C1Nc2ccccc2C(c2ccccc2)=NC1O (stereo not given) | 7.6 | 198.8 | i | 2.0 | i | 1.6
Cc1nccc2c1[nH]c1ccccc12 | 20.9 | 210.0 | + | 0.0 | i | -1.6
CC[C@H]1c2ccccc2[C@@H]2CC[C@H]1N2c1ccccc1 | 21.2 | / | / | / | i | /
CN1C(=O)C(=Cc2ccc(N3CCCCCC3)o2)C(=O)N(C)C1=S | 30.0 | 160.4 | / | 0.0 | + | -6.2
Cc1cc2c(C(C)C)c(O)c(O)c(C=O)c2c(O)c1-c1c(C)cc2c(C(C)C)c(O)c(O)c(C=O)c2c1O | 10.3 | / | i | / | i | 15.6*
Cc1ccc(CN2CCC3CCC(C3)C2)c(O)c1 (stereo not given) | 10.2 | / | / | / | i | 0.8
Oc1ccc(/C=N/NP(=S)(c2ccccc2)c2ccccc2)cc1 | 37.8* | 329.1 | i | 0.0 | i | 0.9
COc1cc(/C=N/NP(=S)(c2ccccc2)c2ccccc2)ccc1O | 16.7 | 430.3 | i | 0.0 | i | 3.6

From PubChem
